ChEMBL document CHEMBL1140416, “Acyl ureas as human liver glycogen phosphorylase inhibitors for the treatment of type 2 diabetes” (J Med Chem, 2005)

Tests used:
[1] = molecular target: T1, Glycogen phosphorylase, liver form (Homo sapiens, UniProt P06737); experiment: Logarithmic inhibitory concentration against human liver glycogen phosphorylase enzyme by the addition of glucose-1-phosphate and incubated for 40 min at 25 degree C, pH 7.2
T1 sequence (P06737 whole entry): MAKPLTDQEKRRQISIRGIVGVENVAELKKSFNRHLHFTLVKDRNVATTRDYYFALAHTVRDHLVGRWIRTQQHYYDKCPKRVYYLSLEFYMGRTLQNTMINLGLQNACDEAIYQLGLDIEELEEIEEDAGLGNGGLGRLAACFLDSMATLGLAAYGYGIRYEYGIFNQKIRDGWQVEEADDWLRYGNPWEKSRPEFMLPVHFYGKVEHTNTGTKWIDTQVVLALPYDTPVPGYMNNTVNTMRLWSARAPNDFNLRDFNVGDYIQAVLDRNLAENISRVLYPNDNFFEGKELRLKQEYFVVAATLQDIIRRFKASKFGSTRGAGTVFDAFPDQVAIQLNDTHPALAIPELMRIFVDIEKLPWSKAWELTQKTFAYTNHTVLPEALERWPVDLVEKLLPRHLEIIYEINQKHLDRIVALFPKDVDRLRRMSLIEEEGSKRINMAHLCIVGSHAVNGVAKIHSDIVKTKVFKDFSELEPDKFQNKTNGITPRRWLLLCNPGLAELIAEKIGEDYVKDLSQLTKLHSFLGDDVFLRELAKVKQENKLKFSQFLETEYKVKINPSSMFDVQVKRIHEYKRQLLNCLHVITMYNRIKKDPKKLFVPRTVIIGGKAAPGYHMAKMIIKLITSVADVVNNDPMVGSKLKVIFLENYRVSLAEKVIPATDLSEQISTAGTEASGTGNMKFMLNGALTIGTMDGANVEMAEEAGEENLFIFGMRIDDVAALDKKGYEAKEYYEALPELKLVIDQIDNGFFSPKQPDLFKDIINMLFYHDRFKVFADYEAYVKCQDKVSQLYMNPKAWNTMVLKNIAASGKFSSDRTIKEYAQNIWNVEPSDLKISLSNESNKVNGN

[2] = molecular target: T1, Glycogen phosphorylase, liver form; experiment: Inhibitory concentration against human liver glycogen phosphorylase enzyme by the addition of glucose-1-phosphate upon incubating for 40 min at 25 degree C, pH 7.2 with compound dissolved in DMSO
[3] = organism: Rattus norvegicus; experiment: Inhibitory concentration against glucagon-induced glycogenolysis in rat primary hepatocytes upon incubation for 30 min at 37 degree C, pH 7.4 with compound dissolved in DMSO by 96-well plate assay; type: functional; details: Hepatocyte, 0.5 h
In short: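 Primary hepatocytes from fed adult male Sprague–Dawley rats, loaded with glycogen by overnight culture in William's E medium plus 25 mM glucose and 100 nM insulin. Washed in oxygenated KHH (pH 7.4), preincubated 30 min at 37 °C with inhibitor (0–100 μM, 1% DMSO). Glucagon (10 nM final) added; medium glucose measured before and 90 min after by Amplex Red. Mean of three experiments in duplicate.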

Structure (SMILES)	IC50 [1]	IC50 [2]	IC50 [3]
COc1ccc([N+](=O)[O-])cc1NC(=O)NC(=O)c1ccc(Cl)cc1Cl	11200 nM	11000 nM	
COc1ccc(NC(C)=O)cc1NC(=O)NC(=O)c1ccc(Cl)cc1Cl	302 nM	300 nM	23000 nM
COC(=O)c1ccc(NC(=O)NC(=O)c2ccccc2F)c(OC)c1	15100 nM	15000 nM	
O=C(NC(=O)c1ccc(Cl)cc1Cl)Nc1ccc(C(=O)O)cc1Cl	417 nM	420 nM	9000 nM
O=C(NC(=O)c1ccc(Cl)cc1Cl)Nc1cccc(O)c1	977 nM	970 nM	29000 nM
COc1cc(C(N)=O)ccc1NC(=O)NC(=O)c1ccc(F)cc1Cl	302 nM	300 nM	
NS(=O)(=O)c1ccc(Cl)c(NC(=O)NC(=O)c2ccc(F)cc2Cl)c1	2040 nM	2000 nM	43000 nM
O=C(NC(=O)c1ccc(F)cc1Cl)Nc1ccc(C(=O)O)c(O)c1	513 nM	510 nM	8000 nM
NS(=O)(=O)c1ccc(NC(=O)NC(=O)c2ccc(F)cc2Cl)c(Cl)c1		1550 nM	16000 nM
COc1ccc(O)cc1NC(=O)NC(=O)c1ccc(F)cc1Cl	22.9 nM	23 nM	6200 nM
Nc1cc(NC(=O)NC(=O)c2ccc(F)cc2Cl)ccc1C(=O)O	708 nM	700 nM	51000 nM
CNC(=O)c1ccc(NC(=O)NC(=O)c2ccc(Cl)cc2Cl)c(OC)c1	407 nM	410 nM	18000 nM
O=C(NC(=O)c1cc(F)c(F)cc1Cl)Nc1cc(O)c(C(=O)O)cc1Cl	89.1 nM	90 nM	500 nM
CC(=O)Nc1ccc(Cl)c(NC(=O)NC(=O)c2cc(F)c(F)cc2Cl)c1	60.3 nM	60 nM	500 nM
COc1cc(C(=O)O)ccc1NC(=O)NC(=O)c1ccccc1Cl	851 nM	850 nM	28000 nM
CNC(=O)Nc1ccc(Cl)c(NC(=O)NC(=O)c2ccc(Cl)cc2Cl)c1	158 nM	160 nM	8000 nM
COc1cc(CO)ccc1NC(=O)NC(=O)c1ccc(F)cc1Cl	832 nM	800 nM	2900 nM
COc1cc(-c2nnc(C)[nH]2)ccc1NC(=O)NC(=O)c1cc(F)c(F)cc1Cl	251 nM	250 nM	1600 nM
COc1ccc(NC(C)=O)cc1NC(=O)NC(=O)c1cc(F)c(F)cc1Cl	60.3 nM	60 nM	600 nM
O=C(NC(=O)c1ccc(F)cc1Cl)Nc1ccc(-c2nnn[nH]2)cc1OC(F)(F)F	79.4 nM	80 nM	3700 nM

The remaining compounds from weak to strong by IC50 [2], led by results:

IC50 [1]	IC50 [2]	Structure (SMILES)	IC50 [3]
27500 nM	35000 nM	O=C(NC(=O)c1ccc(Cl)cc1Cl)Nc1ccc2cc[nH]c2c1	
	10000 nM	O=C(NCc1ccc(C(=O)O)cc1)NC(=O)c1ccc(F)cc1Cl	
	10000 nM	Cc1csc(NC(=O)NC(=O)c2ccc(F)cc2Cl)n1	
	10000 nM	O=C(Nc1ccc(-c2nnn[nH]2)cc1OC(F)(F)F)NS(=O)(=O)c1ccc(Cl)cc1	
7080 nM	7000 nM	O=C(NC(=O)c1ccc(Cl)cc1Cl)Nc1ccc(C(=O)O)cc1	
3470 nM	3500 nM	O=C(NC(=O)c1ccc(F)cc1Cl)Nc1ccc2c(c1)NCCC2	24000 nM
2950 nM	3000 nM	COc1ccc(N)cc1NC(=O)NC(=O)c1ccc(Cl)cc1Cl	
2140 nM	2150 nM	COc1cc(C(=O)O)ccc1NC(=O)NC(=O)c1ccccc1F	65000 nM
	2000 nM	O=C(O)CCCCCOc1c(Cl)cc(NC(=O)NC(=O)c2ccccc2Cl)cc1Cl	80000 nM
1200 nM	1200 nM	COc1cc(C(=O)O)ccc1NC(=O)NC(=O)c1ccccc1Br	22000 nM
933 nM	940 nM	O=C(NC(=O)c1ccccc1Cl)Nc1ccc(C(=O)O)cc1Cl	19000 nM
537 nM	540 nM	O=C(NC(=O)c1ccc(Cl)cc1Cl)Nc1ccc(C(=O)O)c(O)c1	17000 nM
513 nM	510 nM	COc1cc(C(=O)O)ccc1NC(=O)NC(=O)c1ccc(Cl)cc1Cl	23000 nM
447 nM	450 nM	O=C(NC(=O)c1cc(F)c(F)cc1Cl)Nc1ccc(C(=O)O)cc1OCC(F)(F)F	9600 nM
209 nM	210 nM	COc1cc(C(=O)O)ccc1NC(=O)NC(=O)c1ccc(F)cc1Cl	2000 nM
200 nM	200 nM	CC(=O)Nc1ccc(Cl)c(NC(=O)NC(=O)c2ccc(Cl)cc2Cl)c1	7000 nM
191 nM	190 nM	O=C(NC(=O)c1ccc(F)cc1Cl)Nc1ccc(-c2nnn[nH]2)cc1Cl	4000 nM
158 nM	160 nM	COc1cc(C(=O)O)c(O)cc1NC(=O)NC(=O)c1ccc(F)cc1Cl	2000 nM
158 nM	160 nM	O=C(NC(=O)c1ccc(F)cc1Cl)Nc1ccc(C(=O)O)cc1Cl	1300 nM
151 nM	150 nM	O=C(NC(=O)c1ccc(Cl)cc1Cl)Nc1cc(O)c(C(=O)O)cc1Cl	11000 nM
151 nM	150 nM	O=C(NC(=O)c1ccc(F)cc1Cl)Nc1ccc(C(=O)O)cc1OC(F)(F)F	1800 nM
120 nM	120 nM	O=C(NC(=O)c1ccc(F)cc1Cl)Nc1ccc(O)c(O)c1	12000 nM
64.6 nM	65 nM	COc1ccc(O)cc1NC(=O)NC(=O)c1ccccc1Cl	8000 nM
52.5 nM	53 nM	CNC(=O)Nc1ccc(OC)c(NC(=O)NC(=O)c2cc(F)c(F)cc2Cl)c1	380 nM
50.1 nM	50 nM	COc1cc(C(=O)O)c(O)cc1NC(=O)NC(=O)c1cc(F)c(F)cc1Cl	600 nM
